The source made the active and inactive calls.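 How the source made its calls, unless noted: active means GFP response above 150% of the DMSO level; inconclusive means fewer than 70 events counted for a yeast strain; inactive means the rest.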
Columns and labels:
[1] = hit retest on RPL19A-GFP reporter strain – cell-based, S. cerevisiae, flow cytometry, cherry picks, mother/daughter gates, confirmation (AID 2270;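 active means GFP response below 50% of the DMSO control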); conditions: 3 h, at 10 µM, stronger effect = lower value, 100 = same GFP as DMSO wells
[2] = yeast TOR pathway reporter LAP4-GFP change – cell-based, cherry picks, flow cytometry, mother/daughter gates, confirmation (AID 2271;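 active means GFP response above 150% of the DMSO control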;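 further: ratio of sample to DMSO plate mean so 100% equals DMSO level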); conditions: S. cerevisiae LAP4-GFP strain, 3 h, at 10 µM, stronger effect = higher value, 100 means same as DMSO control
Method in brief: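 Test system: GFP-fusion yeast strain. Medium: synthetic complete (SC) yeast growth medium. Timing: 3 h treatment at 30 °C with rotation. Measured by: GFP by flow cytometry. Control set: positive rapamycin (400 ng/mL), negative DMSO.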

[3] = TOR pathway reporter MEP2-GFP, retest of hits – S. cerevisiae, flow cytometry GFP, cherry picks, confirmation (AID 2272;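 active means GFP response above 150% of the DMSO control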;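 further: ratio of well signal to plate DMSO mean so 100% equals DMSO level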); conditions: S. cerevisiae MEP2-GFP strain, 3 h, at 10 µM, stronger effect = higher value
[4] = yeast AGP1-GFP fluorescence change, single-dose – cell-based, flow cytometry, S. cerevisiae, cherry picks, confirmation (AID 2273);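 further: median GFP channel fluorescence over the whole cell population gate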; conditions: S. cerevisiae AGP1-GFP strain, 3 h, at 10 µM
[5] = TOR pathway CIT2 reporter hit retest – S. cerevisiae, GFP fusion, cherry picks, mother/daughter gates, confirmation (AID 2274); conditions: S. cerevisiae CIT2-GFP strain, flow cytometry, 3 h, at 10 µM, stronger effect = higher value
[6] = measured here: daughter cell gate
[7] = measured here: mother cell gate
[8] = measured here: daughter cell gate response
[9] = measured here: mother cell gate response

Compound	GFP response vs DMSO [1]	GFP response vs DMSO [1, 6]	GFP response vs DMSO [1, 7]	GFP response relative to DMSO [2]	GFP response relative to DMSO [2, 8]	GFP response relative to DMSO [2, 9]	GFP response vs DMSO [3]	GFP response, % of DMSO [4]	GFP response, % of DMSO [5]	GFP response, % of DMSO [5, 6]	GFP response, % of DMSO [5, 7]
CCCOc1ccc(C(=O)NNC(=S)NC(=O)c2ccccc2)cc1	114% (inactive)	111%	113%	149% (inactive)	136%	150%	128% (inactive)	98.3% (inactive)	114% (inactive)	116%	108%
CCc1ccc(OCC(=O)NNC(=S)NC(=O)C2CC2)c(Br)c1	82.8% (inactive)	97.6%	70.1%	204% (active)	164%	203%	126% (inactive)	90.5% (inactive)	115% (inactive)	110%	105%
Cc1ccc(-c2noc(CCC(=O)Nc3ccccc3C)n2)cc1	98% (inactive)	97%	96.5%	111% (inactive)	104%	112%	106% (inactive)	100% (inactive)	100% (inactive)	101%	98.2%
COc1ccc(N2C(=O)C(Cl)=C(Nc3ccccc3O)C2=O)cc1	99.6% (inactive)	98.8%	100%	102% (inactive)	101%	103%	112% (inactive)	98.8% (inactive)	100% (inactive)	95.6%	99.3%
C=CCNC(=O)/C(C#N)=C/c1c(N2CC(C)OC(C)C2)nc2ccccn2c1=O (configuration not stated)	98.8% (inactive)	99.5%	98.4%	102% (inactive)	100%	105%	102% (inactive)	100% (inactive)	96.5% (inactive)	98.1%	94.4%
CCC(=O)Oc1oc(-c2ccccc2)nc1C=Nc1ccccc1OC	102% (inactive)	102%	102%	105% (inactive)	94.4%	108%	95.2% (inactive)	95.5% (inactive)	90.3% (inactive)	86.9%	92.6%
COc1ccc(/C=N/NC(=O)C2(C)NC(C)(C)Cc3ccccc32)cc1 (configuration not stated)	94.4% (inactive)	94.9%	95.3%	96.7% (inactive)	97.6%	96.1%	96.2% (inactive)	99.7% (inactive)	99.7% (inactive)	99.1%	98.5%
COc1ccc(-c2nc3cccc(C)n3c2NCc2ccco2)cc1OC	101% (inactive)	99.5%	100%	100% (inactive)	101%	101%	97.2% (inactive)	99.5% (inactive)	97.2% (inactive)	99.3%	97.1%
CC[n+]1ccc(/C=C/c2c[nH]c3ccccc23)cc1	100% (inactive)	101%	98.8%	104% (inactive)	104%	105%	128% (inactive)	102% (inactive)	117% (inactive)	119%	119%
Cc1ccc(C(C[N+](=O)[O-])n2nc(C)cc2C)cc1 (configuration not stated)	97% (inactive)	101%	93.6%	120% (inactive)	120%	125%	103% (inactive)	102% (inactive)	90.9% (inactive)	95.2%	87.8%
O=C(O)COc1c(-c2ccc(Cl)cc2)oc2ccccc2c1=O	97% (inactive)	95.4%	97.9%	99.2% (inactive)	99.2%	99.3%	102% (inactive)	96% (inactive)	96.9% (inactive)	97.2%	96.1%
COC(=O)c1ccc(/C=C/C(=O)c2cccc(OC)c2)cc1	104% (inactive)	102%	103%	117% (inactive)	112%	116%	105% (inactive)	101% (inactive)	103% (inactive)	101%	102%
CC(C)(C)C(=O)NCC12C=CC(O1)C1C(=O)N(c3ccccc3)C(=O)C12 (configuration not stated)	94% (inactive)	96.1%	92.9%	108% (inactive)	108%	111%	110% (inactive)	104% (inactive)	106% (inactive)	105%	105%
CSc1nc2ccc(S(=O)(=O)N3CCCC3)cc2s1	90.5% (inactive)	85.5%	93.3%	135% (inactive)	128%	140%	95.7% (inactive)	94.1% (inactive)	78.2% (inactive)	75.2%	80.5%
O=C(O)c1ccc(Sc2ccccn2)c([N+](=O)[O-])c1	98% (inactive)	99.1%	98.2%	96.7% (inactive)	97.6%	95.1%	102% (inactive)	97% (inactive)	99.7% (inactive)	101%	98.5%
Cc1ccc(C(C[N+](=O)[O-])Sc2ccc(N)cc2)cc1 (configuration not stated)	95.6% (inactive)	98.4%	94.8%	135% (inactive)	133%	140%	109% (inactive)	89.6% (inactive)	98.3% (inactive)	103%	95%
COc1cccc2cc(C(=O)N3CCN(C/C=C/c4ccccc4)CC3)c(=O)oc12	98.6% (inactive)	99.6%	98%	97% (inactive)	95.9%	98.4%	103% (inactive)	96.7% (inactive)	95.9% (inactive)	93.8%	96.8%
CCOC(=O)c1ccc(NC(=O)CCc2nc(-c3ccccc3)no2)cc1	97.3% (inactive)	97%	97.5%	107% (inactive)	107%	108%	106% (inactive)	99.3% (inactive)	101% (inactive)	101%	98.2%
N=C1S/C(=C\c2ccco2)C(=O)N1c1nccs1	109% (inactive)	108%	100%	168% (active)	145%	168%	112% (inactive)	95.7% (inactive)	108% (inactive)	108%	103%
CC(C)(C)c1ccc(C(=O)N/N=C/c2cccc(Cl)c2)cc1	96% (inactive)	96.4%	95.4%	100% (inactive)	101%	102%	99.3% (inactive)	97% (inactive)	91.7% (inactive)	92.3%	92.6%
COc1ccc(-c2noc(-c3cccc(Cl)c3)n2)cc1OC	98% (inactive)	97.3%	97.6%	102% (inactive)	101%	101%	102% (inactive)	96.2% (inactive)	99.3% (inactive)	102%	96.8%
O=C(Nc1nccs1)C(c1ccccc1)N1CCCCC1 (configuration not stated)	103% (inactive)	100%	104%	93.1% (inactive)	94.2%	93.1%	103% (inactive)	101% (inactive)	94.4% (inactive)	92%	94.4%
